What was measured:
[1] = tested on: NCI-N87; test: Cytotoxicity against human NCI-N87 cells assessed as decrease in cell viability after 72 hrs by MTS assay; type: functional, cell-based; conditions: NCI-N87, 72 h
How it was run: (§1)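 Cell proliferation assay using the MTS reagent. Compounds were tested as a dilution series, and EC50 values were derived from the concentration–response data.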

[2] = tested on: MDA-MB-468; test: Cytotoxicity against human MDA-MB-468 cells assessed as decrease in cell viability after 72 hrs by MTS assay; type: functional, cell-based; conditions: MDA-MB-468, 72 h; how it was run: as §1
[3] = tested on: SK-OV-3; test: Cytotoxicity against human SKOV3 cells assessed as decrease in cell viability after 72 hrs by MTS assay; type: functional, cell-based; conditions: SK-OV-3, 72 h; how it was run: as §1
[4] = tested on: U-87 MG; test: Cytotoxicity against human U87MG cells assessed as decrease in cell viability after 72 hrs by MTS assay; type: functional, cell-based, U-87MG ATCC; how it was run: as §1
[5] = tested on: HeLa; test: Cytotoxicity against human HeLa cells assessed as decrease in cell viability after 72 hrs by MTS assay; type: functional, cell-based; how it was run: as §1
[6] = tested on: CCRF S-180; test: Cytotoxicity against mouse S180 cells assessed as decrease in cell viability after 72 hrs by MTS assay; type: functional, cell-based; conditions: CCRF S-180, 72 h; how it was run: as §1
[7] = tested on: NCI-H1975; test: Cytotoxicity against human NCI-H1975 cells assessed as decrease in cell viability after 72 hrs by MTS assay; type: functional, cell-based; conditions: NCI-H1975, 72 h; how it was run: as §1
[8] = tested on: A549; test: Cytotoxicity against human A549 cells assessed as decrease in cell viability after 72 hrs by MTS assay; type: functional, cell-based; conditions: A549, 72 h; how it was run: as §1
[9] = tested on: MCF7; test: Cytotoxicity against human MCF7 cells assessed as decrease in cell viability after 72 hrs by MTS assay; type: functional, cell-based; conditions: MCF7, 72 h; how it was run: as §1
[10] = tested on: HepG2; test: Cytotoxicity against human HepG2 cells assessed as decrease in cell viability after 72 hrs by MTS assay; type: functional, cell-based; conditions: HepG2, 72 h; how it was run: as §1
[11] = tested on: DU-145; test: Cytotoxicity against human DU145 cells assessed as decrease in cell viability after 72 hrs by MTS assay; type: functional, cell-based; conditions: DU-145, 72 h; how it was run: as §1
[12] = tested on: H22; test: Cytotoxicity against mouse H22 cells assessed as decrease in cell viability after 72 hrs by MTS assay; type: functional, cell-based; conditions: H22, 72 h; how it was run: as §1
[13] = tested on: HT-1080; test: Cytotoxicity against human HT1080 cells assessed as decrease in cell viability after 72 hrs by MTS assay; type: functional, cell-based; conditions: HT-1080, 72 h; how it was run: as §1
[14] = tested on: MRC5; test: Cytotoxicity against human MRC5 cells assessed as decrease in cell viability after 72 hrs by MTS assay; type: cell-based; conditions: MRC5, 72 h; how it was run: as §1
[15] = tested on: 786-0; test: Cytotoxicity against human 786-O cells assessed as decrease in cell viability after 72 hrs by MTS assay; type: functional, cell-based; conditions: 786-0, 72 h; how it was run: as §1
[16] = Cytotoxicity against human LOX cells assessed as decrease in cell viability after 72 hrs by MTS assay; type: functional, cell-based; how it was run: as §1
[17] = tested on: MES-SA/Dx5; test: Cytotoxicity against human MES-SA/Dx5 cells assessed as decrease in cell viability after 72 hrs by MTS assay; type: functional, cell-based; conditions: MES-SA/Dx5, 72 h; how it was run: as §1
[18] = tested on: MV4-11; test: Cytotoxicity against human MV411 cells assessed as decrease in cell viability after 72 hrs by MTS assay; type: functional, cell-based; conditions: MV4-11, 72 h; how it was run: as §1
[19] = tested on: Daudi; test: Cytotoxicity against human Daudi cells assessed as decrease in cell viability after 72 hrs by MTS assay; type: functional, cell-based; how it was run: as §1
[20] = tested on: PANC-1; test: Cytotoxicity against human PANC1 cells assessed as decrease in cell viability after 72 hrs by MTS assay; type: functional, cell-based; conditions: PANC-1, 72 h; how it was run: as §1
[21] = tested on: HCT-116; test: Cytotoxicity against human HCT116 cells assessed as decrease in cell viability after 72 hrs by MTS assay; type: functional, cell-based; conditions: HCT-116, 72 h; how it was run: as §1
[22] = tested on: THP-1; test: Cytotoxicity against human THP1 cells assessed as decrease in cell viability after 72 hrs by MTS assay; type: functional, cell-based; conditions: THP-1, 72 h; how it was run: as §1
[23] = tested on: BXPC-3; test: Cytotoxicity against human BxPC3 cells assessed as decrease in cell viability after 72 hrs by MTS assay; type: functional, cell-based; conditions: BXPC-3, 72 h; how it was run: as §1
[24] = tested on: LoVo; test: Cytotoxicity against human LoVo cells assessed as decrease in cell viability after 72 hrs by MTS assay; type: functional, cell-based; how it was run: as §1
[25] = tested on: BT-474; test: Cytotoxicity against human BT474 cells assessed as decrease in cell viability after 72 hrs by MTS assay; type: functional, cell-based; conditions: BT-474, 72 h; how it was run: as §1
[26] = tested on: HUVEC; test: Cytotoxicity against human HUVEC cells assessed as decrease in cell viability after 72 hrs by MTS assay; type: cell-based; how it was run: as §1
[27] = tested on: MES-SA; test: Cytotoxicity against human MESSA cells assessed as decrease in cell viability after 72 hrs by MTS assay; type: functional, cell-based; how it was run: as §1

Molecule CC1(C)[C@@H](OC(N)=O)[C@H]2O[C@H]2[C@]2(C=O)[C@H]3CC[C@]4(C)[C@@H](c5ccc(=O)oc5)[C@@H](Cl)C[C@]4(O)C3=CC[C@@H]12 has an EC50 [1] of 6.3 nM, an EC50 [2] of 8.4 nM and an EC50 [3] of 6.1 nM. It also gave an EC50 [4] of 6.4 nM, an EC50 [5] of 5.1 nM and an EC50 [6] of over 20000 nM. It also gave an EC50 [7] of 4.9 nM, an EC50 [8] of 3.8 nM and an EC50 [9] of 15 nM. For the same molecule, the EC50 [10] was 3.2 nM, the EC50 [11] was 7.2 nM and the EC50 [12] was 2400 nM. The EC50 [13] was 5.4 nM, the EC50 [14] was 2.7 nM and the EC50 [15] was 2.6 nM. It also gave an EC50 [16] of 3.2 nM, an EC50 [17] of 5.7 nM and an EC50 [18] of 6.4 nM. It also gave an EC50 [19] of 2.8 nM, an EC50 [20] of 2.4 nM and an EC50 [21] of 5.9 nM. The EC50 [22] was 4.1 nM, the EC50 [23] was 5.5 nM and the EC50 [24] was 6 nM. The EC50 [25] was 3.9 nM, the EC50 [26] was 7.7 nM and the EC50 [27] was 7.4 nM.

— ChEMBL document CHEMBL4266027, “Cyanobufalins: Cardioactive Toxins from Cyanobacterial Blooms” (J Nat Prod, 2018)
